Test results taken from ChEMBL document CHEMBL4400539, “Discovery of a Novel Chemotype of Histone Lysine Methyltransferase EHMT1/2 (GLP/G9a) Inhibitors: Rational Design, Synthesis, Biological Evaluation, and Co-crystal Structure” (J Med Chem, 2019).
Activity calls are given as the source filed them. The calls are words filed in the database; no cut-off is given here.

Tests used:
[1] = target: T1, Histone-lysine N-methyltransferase EHMT2 (Homo sapiens, UniProt Q96KQ7); experiment: Inhibition of recombinant human G9a using biotinylated-Histone H3 peptide (1 to 21 residues) after 30 mins in presence of SAM by AlphaLISA assay
T1 sequence (Q96KQ7 whole entry): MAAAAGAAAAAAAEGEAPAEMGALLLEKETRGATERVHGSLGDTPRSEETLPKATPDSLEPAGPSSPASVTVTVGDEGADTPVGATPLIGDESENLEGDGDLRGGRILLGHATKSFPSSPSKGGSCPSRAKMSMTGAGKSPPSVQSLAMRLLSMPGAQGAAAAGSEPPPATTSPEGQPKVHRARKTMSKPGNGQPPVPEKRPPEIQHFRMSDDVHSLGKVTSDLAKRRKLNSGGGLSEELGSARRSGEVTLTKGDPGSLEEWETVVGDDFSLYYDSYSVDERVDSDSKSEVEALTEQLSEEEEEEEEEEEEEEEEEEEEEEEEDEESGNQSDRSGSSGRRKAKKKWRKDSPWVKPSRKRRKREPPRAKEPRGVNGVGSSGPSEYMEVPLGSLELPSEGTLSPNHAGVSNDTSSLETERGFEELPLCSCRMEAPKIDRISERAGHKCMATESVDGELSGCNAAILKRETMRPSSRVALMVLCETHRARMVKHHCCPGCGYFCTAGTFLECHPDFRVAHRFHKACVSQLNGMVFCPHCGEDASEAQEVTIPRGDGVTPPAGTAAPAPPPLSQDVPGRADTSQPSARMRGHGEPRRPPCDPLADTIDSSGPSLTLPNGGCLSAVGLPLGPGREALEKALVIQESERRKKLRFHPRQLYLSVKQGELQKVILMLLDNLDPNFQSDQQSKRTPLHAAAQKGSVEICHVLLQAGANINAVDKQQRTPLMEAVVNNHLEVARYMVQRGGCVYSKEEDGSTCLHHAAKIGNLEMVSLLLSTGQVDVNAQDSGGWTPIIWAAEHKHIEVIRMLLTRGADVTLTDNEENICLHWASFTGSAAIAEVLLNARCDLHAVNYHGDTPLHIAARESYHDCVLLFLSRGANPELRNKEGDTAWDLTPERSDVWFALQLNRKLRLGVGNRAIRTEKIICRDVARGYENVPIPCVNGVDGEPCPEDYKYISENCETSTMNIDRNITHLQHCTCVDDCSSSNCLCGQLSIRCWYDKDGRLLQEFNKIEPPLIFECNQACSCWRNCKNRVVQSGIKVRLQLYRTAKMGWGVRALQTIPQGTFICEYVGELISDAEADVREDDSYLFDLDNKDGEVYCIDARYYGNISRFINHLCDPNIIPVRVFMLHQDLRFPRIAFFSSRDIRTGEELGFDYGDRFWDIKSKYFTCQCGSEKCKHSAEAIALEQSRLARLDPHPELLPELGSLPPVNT

[2] = target: T2, Histone-lysine N-methyltransferase EHMT2 (Homo sapiens) (UniProt Q96KQ7); experiment: Inhibition of recombinant human G9a at 10 uM using biotinylated-Histone H3 peptide (1 to 21 residues) after 30 mins by AlphaLISA assay relative to control
T2 sequence (whole entry): T1 sequence (Q96KQ7 whole entry)
Outline: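 G9a AlphaLISA at fixed 10 or 25 μM compound: human recombinant G9a 1 nM, 30 min preincubation, then biotinylated H3(1–21) 100 nM plus SAM 15 μM for 30 min at room temperature, pH 8.8 Tris buffer with 0.01% Tween-20; anti-H3K9me2 acceptor and streptavidin donor beads; percent of DMSO control.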

[3] = target: DNA (cytosine-5)-methyltransferase 1 (Homo sapiens, UniProt P26358); experiment: Inhibition of N-terminal GST-tagged recombinant full length human DNMT1 (2 to 1632 residues) using poly(dI-dC)):poly(dI-dC) as substrate preincubated for 20 mins followed by [3H]-SAM and measured after 60 mins by scintillation counting
[4] = target: Protein arginine N-methyltransferase 3 (Homo sapiens) (UniProt O60678); experiment: Inhibition of recombinant human PRMT3 at 10 to 25 uM using biotinylated-Histone H4 peptide (1 to 21 residues) as substrate preincubated for 30 mins followed by substrate addition and measured after 60 mins in presence of SAM by AlphaLISA assay relative to control
Protein arginine N-methyltransferase 3 (Homo sapiens), sequence (O60678 2-531 limits assumed): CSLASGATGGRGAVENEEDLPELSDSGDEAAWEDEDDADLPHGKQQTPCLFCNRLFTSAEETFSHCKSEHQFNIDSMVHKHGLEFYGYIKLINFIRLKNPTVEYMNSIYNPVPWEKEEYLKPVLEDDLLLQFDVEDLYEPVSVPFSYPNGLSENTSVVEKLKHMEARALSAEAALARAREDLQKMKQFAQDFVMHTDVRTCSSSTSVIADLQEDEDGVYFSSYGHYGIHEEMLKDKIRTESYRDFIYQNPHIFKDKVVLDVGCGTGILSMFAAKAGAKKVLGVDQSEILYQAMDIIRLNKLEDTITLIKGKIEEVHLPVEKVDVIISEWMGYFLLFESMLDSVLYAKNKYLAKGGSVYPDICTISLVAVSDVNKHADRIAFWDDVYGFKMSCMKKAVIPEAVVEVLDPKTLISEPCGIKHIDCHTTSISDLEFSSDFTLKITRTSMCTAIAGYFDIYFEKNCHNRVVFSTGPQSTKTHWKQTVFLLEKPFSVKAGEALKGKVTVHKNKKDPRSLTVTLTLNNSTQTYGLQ
Outline: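 Biotinylated H4(1–21) peptide plus SAM then added for 60 min: PRMT1 0.9 nM, peptide 100 nM, SAM 2 μM; PRMT3 23 nM, peptide 50 nM, SAM 10 μM. Anti-H4R3me AlphaLISA; 10 and 25 μM; three experiments, mean ± SD.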

[5] = target: Histone acetyltransferase p300 (Homo sapiens) (UniProt Q09472); experiment: Inhibition of recombinant human P300 at 10 to 25 uM using biotinylated-Histone H4 peptide (1 to 21 residues) as substrate preincubated for 30 mins followed by substrate addition and measured after 60 mins in presence of SAM by AlphaLISA assay relative to control
Histone acetyltransferase p300 (Homo sapiens), sequence (Q09472 whole entry, the tested form may be a part): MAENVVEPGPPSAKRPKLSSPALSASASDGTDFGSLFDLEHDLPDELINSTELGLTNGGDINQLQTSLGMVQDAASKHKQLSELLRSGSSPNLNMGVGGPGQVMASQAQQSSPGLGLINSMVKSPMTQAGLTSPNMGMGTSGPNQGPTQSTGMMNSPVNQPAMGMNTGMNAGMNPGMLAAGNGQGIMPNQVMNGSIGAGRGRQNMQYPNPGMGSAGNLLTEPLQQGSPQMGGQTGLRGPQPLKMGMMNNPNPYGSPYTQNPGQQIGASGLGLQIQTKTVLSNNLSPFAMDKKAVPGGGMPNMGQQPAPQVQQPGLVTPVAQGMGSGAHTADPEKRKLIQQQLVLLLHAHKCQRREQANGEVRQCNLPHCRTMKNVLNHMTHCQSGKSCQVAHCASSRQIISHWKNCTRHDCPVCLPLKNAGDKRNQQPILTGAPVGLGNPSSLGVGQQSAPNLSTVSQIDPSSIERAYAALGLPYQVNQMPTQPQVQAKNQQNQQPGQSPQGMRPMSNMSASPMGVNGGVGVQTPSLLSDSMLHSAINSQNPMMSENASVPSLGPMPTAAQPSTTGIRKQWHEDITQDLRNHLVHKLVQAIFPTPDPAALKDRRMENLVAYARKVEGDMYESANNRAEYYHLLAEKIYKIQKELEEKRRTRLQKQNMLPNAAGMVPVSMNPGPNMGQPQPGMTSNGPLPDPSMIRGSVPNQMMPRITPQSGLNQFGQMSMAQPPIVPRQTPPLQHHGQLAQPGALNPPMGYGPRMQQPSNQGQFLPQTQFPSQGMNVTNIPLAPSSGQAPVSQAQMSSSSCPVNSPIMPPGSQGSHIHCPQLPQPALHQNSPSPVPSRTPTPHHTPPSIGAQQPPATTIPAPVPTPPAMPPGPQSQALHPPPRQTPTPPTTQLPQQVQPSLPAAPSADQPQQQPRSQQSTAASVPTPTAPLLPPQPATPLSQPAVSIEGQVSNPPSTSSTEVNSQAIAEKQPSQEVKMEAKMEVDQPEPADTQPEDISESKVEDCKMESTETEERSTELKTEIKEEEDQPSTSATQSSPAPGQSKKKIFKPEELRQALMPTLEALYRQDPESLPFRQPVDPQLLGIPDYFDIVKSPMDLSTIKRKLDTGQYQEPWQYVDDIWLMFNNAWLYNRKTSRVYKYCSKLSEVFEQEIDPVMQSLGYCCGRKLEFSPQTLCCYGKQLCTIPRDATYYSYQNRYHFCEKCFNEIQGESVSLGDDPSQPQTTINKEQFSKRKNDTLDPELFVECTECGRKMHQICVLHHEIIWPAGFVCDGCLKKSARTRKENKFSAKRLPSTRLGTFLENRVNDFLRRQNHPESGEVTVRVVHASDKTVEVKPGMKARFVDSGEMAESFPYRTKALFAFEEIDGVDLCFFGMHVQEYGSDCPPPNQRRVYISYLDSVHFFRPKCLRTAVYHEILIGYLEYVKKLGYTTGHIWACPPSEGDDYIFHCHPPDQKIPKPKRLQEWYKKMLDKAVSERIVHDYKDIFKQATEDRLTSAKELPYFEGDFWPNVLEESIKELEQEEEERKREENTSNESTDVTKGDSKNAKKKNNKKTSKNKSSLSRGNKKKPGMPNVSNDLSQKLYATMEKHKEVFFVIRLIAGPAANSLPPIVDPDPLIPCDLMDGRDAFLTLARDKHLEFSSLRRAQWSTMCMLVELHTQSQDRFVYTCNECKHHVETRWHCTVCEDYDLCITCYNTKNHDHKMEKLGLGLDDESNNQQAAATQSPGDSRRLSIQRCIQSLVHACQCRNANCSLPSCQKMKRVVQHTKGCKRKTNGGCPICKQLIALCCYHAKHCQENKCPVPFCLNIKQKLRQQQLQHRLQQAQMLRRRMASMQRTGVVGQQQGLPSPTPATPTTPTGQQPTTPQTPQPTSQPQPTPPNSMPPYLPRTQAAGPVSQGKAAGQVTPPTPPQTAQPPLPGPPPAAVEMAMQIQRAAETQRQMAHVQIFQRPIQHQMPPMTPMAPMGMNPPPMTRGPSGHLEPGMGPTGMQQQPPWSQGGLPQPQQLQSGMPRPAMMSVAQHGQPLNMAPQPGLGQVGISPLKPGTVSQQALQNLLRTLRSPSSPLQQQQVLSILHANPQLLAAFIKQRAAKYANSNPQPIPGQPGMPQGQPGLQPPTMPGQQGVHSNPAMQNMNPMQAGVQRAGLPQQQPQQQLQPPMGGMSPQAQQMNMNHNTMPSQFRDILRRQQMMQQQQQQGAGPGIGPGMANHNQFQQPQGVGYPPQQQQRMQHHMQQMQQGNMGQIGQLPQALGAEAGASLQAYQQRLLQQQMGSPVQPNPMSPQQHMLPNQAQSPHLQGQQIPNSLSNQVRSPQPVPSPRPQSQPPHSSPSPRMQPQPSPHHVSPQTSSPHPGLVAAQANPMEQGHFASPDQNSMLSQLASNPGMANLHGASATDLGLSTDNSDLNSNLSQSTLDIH

[6] = Chemical stability of the compound in PBS buffer after 72 hrs by HPLC analysis; assay type: physicochemical
Outline: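 Stability checked by HPLC after exposure to PBS over 72 h.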

[7] = Metabolic stability in human liver microsomes assessed as parent compound turn over percentage at 1 mM preincubated for 5 mins followed by NADPH addition and measured for 60 mins by UHPLC analysis; assay type: ADME, Microsome; conditions: read-out: Drug metabolism
[8] = Apparent permeability of the compound after 24 hrs by PAMPA; assay type: ADME
MDA-MB-231 = experiment: Cytotoxicity against human MDA-MB-231 cells assessed as reduction in cell viability up to 5 uM after 72 hrs by MTT assay; assay type: cell-based; conditions: mda-mb-231, 72 h
Outline: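 MCF-7, MDA-MB-231 and U-343 cells exposed 24, 48 and 72 h to 0.05, 0.5, 5 and 50 μM compound; viability by MTT reduction to formazan versus vehicle; mean ± SD of at least three independent experiments.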

[9] = target: DNA (cytosine-5)-methyltransferase 3A (Homo sapiens) (UniProt Q9Y6K1); experiment: Inhibition of N-terminal GST-tagged recombinant full length human DNMT3a (2 to 913 residues) using bacteriophage lambda DNA as substrate preincubated for 20 mins followed by [3H]-SAM and measured after 60 mins by scintillation counting
DNA (cytosine-5)-methyltransferase 3A (Homo sapiens), sequence (Q9Y6K1 whole entry, looked up, the tested form may be a part): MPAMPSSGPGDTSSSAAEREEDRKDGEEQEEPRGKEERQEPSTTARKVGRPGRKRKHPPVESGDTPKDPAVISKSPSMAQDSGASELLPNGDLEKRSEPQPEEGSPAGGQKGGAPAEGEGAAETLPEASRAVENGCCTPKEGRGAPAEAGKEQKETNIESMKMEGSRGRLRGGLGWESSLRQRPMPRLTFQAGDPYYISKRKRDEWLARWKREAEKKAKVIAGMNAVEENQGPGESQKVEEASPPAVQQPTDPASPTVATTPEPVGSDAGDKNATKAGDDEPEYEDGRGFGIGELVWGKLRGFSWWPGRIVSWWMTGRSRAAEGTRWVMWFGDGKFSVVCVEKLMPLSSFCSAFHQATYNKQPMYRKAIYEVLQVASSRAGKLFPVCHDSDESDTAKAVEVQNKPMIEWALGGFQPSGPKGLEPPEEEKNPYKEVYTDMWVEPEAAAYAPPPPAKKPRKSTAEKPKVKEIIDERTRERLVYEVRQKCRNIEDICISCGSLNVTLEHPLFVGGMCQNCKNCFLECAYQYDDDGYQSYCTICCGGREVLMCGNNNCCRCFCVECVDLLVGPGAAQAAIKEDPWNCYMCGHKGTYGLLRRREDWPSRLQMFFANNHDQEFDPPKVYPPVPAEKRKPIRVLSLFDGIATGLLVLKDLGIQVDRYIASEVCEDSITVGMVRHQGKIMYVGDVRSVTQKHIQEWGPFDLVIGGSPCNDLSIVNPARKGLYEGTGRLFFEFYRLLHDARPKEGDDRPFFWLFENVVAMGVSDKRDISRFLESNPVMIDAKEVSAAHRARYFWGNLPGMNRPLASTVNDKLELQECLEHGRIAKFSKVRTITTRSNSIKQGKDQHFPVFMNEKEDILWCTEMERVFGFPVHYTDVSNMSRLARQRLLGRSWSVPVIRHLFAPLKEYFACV

[10] = target: T2, Histone-lysine N-methyltransferase EHMT2 (Homo sapiens)
[11] = target: T2, Histone-lysine N-methyltransferase EHMT2 (Homo sapiens); remark: listed apart in the source
[12] = target: T1, Histone-lysine N-methyltransferase EHMT2; experiment: Competitive inhibition of recombinant human G9a using biotinylated-Histone H3 peptide (1 to 21 residues) as substrate at varying concentration after 30 mins in presence SAM by Lineweaver-Burk plot analysis

IC50 [1]: 23 nM
inhibition [2]: 97%
IC50 [3]: 3100 nM
inhibition [4]: inactive
inhibition [5]: inactive
Stability [6]: Stable
metabolised at 1 h [7]: 2.25%
Papp [8]: 4.8 ×10⁻⁷ cm/s
inhibition [9]: inactive
Ka [10]: 550
Kdiss [11]: 0.0351
Ki [12]: 13.8 nM
SMILES: COc1cc2c(cc1OCCCN1CCCC1)N=C(C1CCCCC1)CN=C2NC1CCN(C(C)C)CC1
Activity (MDA-MB-231): Non-Toxic
